From ChEMBL document CHEMBL1122273, “5-sulfamoylorthanilic acids, a sulfonamide series with salidiuretic activity” (J Med Chem, 1983)

Legend:
Canis familiaris [1] = assay: sodium excretion collected at 7-24 hr time after oral administration in dog (four animals per dose) at dose 0.39 mg/kg.; type: functional, Canis lupus familiaris
Procedure, shortened: (§1)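 Trained male beagles, four per dose, fasted 24 h with tap water ad libitum. After bladder emptying, given 20 mL/kg tap water by stomach tube, then 4 mL/kg at each hourly catheterization; 2 h control collection, then oral dosing. Urine volume and Na⁺ (flame photometry) reported for 1–6, 7–24 and 1–24 h post-dose periods.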

Canis familiaris [2] = assay: Saluretic activity in the dog measured as concentration of Na+ in urinary excretion (2 animals/dose) at a dose of 0.1 mg/Kg, perorally; type: functional, Canis lupus familiaris, Urine
Procedure, shortened: (§2)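 Male beagles trained to rest on a table and to accept stomach tube and catheter. Food withdrawn 24 h before, tap water ad libitum. Bladder emptied by catheter, then 20 mL/kg tap water by stomach tube. Catheterized hourly up to 8 h with 4 mL/kg water orally each time; first 2 h urine served as control. Oral dosing after second catheterization. Pooled 1–6 h urine; Na⁺/K⁺ by flame photometry, Cl⁻ argentometrically.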

Canis familiaris [3] = assay: Urinary excretion collected at 7-24 hr time after oral administration in dog (four animals per dose) at dose 6.25 mg/kg.; type: functional, Canis lupus familiaris, Urine; procedure, shortened: as §1
Canis familiaris [4] = assay: Urinary excretion collected at 7-24 hr time after oral administration in dog (four animals per dose) at dose 0.39 mg/kg.; type: functional, Canis lupus familiaris, Urine; procedure, shortened: as §1
Canis familiaris [5] = assay: Saluretic activity in the dog measured as concentration of Na+ in urinary excretion (2 animals/dose) at (dose 12.5 mg/Kg, perorally); type: functional, Canis lupus familiaris, Urine; procedure, shortened: as §2
Canis familiaris [6] = assay: Urinary excretion collected at 1-6 hr time after oral administration in dog (four animals per dose) at dose 0.39 mg/kg.; type: functional, Canis lupus familiaris, Urine; procedure, shortened: as §1
Rattus norvegicus = species: Rattus norvegicus; assay: Effect on inulin U/P ratio in rats in comparison to furosemide activity
Canis familiaris [7] = assay: Urinary excretion collected at 1-6 hr time after oral administration in dog (four animals per dose) at dose 6.25 mg/kg.; type: functional, Canis lupus familiaris, Urine; procedure, shortened: as §1
Canis familiaris [8] = assay: sodium excretion collected at 1-24 hr time after oral administration in dog (four animals per dose) at dose 0.39 mg/kg.; type: functional, Canis lupus familiaris; procedure, shortened: as §1
Canis familiaris [9] = assay: sodium excretion collected at 1-6 hr time after oral administration in dog (four animals per dose) at dose 1.56 mg/kg.; type: functional, Canis lupus familiaris; procedure, shortened: as §1
Canis familiaris [10] = assay: sodium excretion collected at 1-24 hr time after oral administration in dog (four animals per dose) dosed at 0.39 mg/kg.; type: functional, Canis lupus familiaris; procedure, shortened: as §1
Canis familiaris [11] = assay: urinary excretion collected at 1-6 hr time after oral administration in dog (four animals per dose) dosed at 0.05 mg/kg.; type: functional, Canis lupus familiaris, Urine
Procedure, shortened: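 Trained male beagles, four per dose, fasted 24 h with tap water ad libitum. The bladder was emptied by catheter, then 20 mL/kg tap water was given by stomach tube. Dogs were catheterized hourly with 4 mL/kg water orally each time, and the first 2 h served as control. Compound was given orally after the second catheterization. Urine volume and flame-photometric Na⁺ were measured over 1-6, 7-24 and 1-24 h.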

Canis familiaris [12] = assay: urinary excretion collected at 7-24 hr time after oral administration in dog (four animals per dose) dosed at 3.12 mg/kg.; type: functional, Canis lupus familiaris, Urine
Canis familiaris [13] = assay: Saluretic activity in the dog measured as concentration of Na+ in urinary excretion (2 animals/dose) at (dose 0.025 mg/Kg, perorally); type: functional, Canis lupus familiaris, Urine; procedure, shortened: as §2
[14] = It is the ratio, measured as saluretic activity in the dog as concentration of Cl- in urinary excretion (dose 0.4 mg/Kg, po) to that of (Na+)+(K+); type: functional, Urine
Procedure, shortened: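 Trained male beagles, fasted 24 h with tap water ad libitum. Bladder emptied by catheter, then 20 mL/kg tap water by stomach tube, with 4 mL/kg water at each hourly catheterization up to 8 h. The first 2 h of urine served as control. Oral dosing came after the second catheterization, and 1–6 h urine was pooled. Na⁺ and K⁺ were measured by flame photometry, Cl⁻ argentometrically, in mequiv/kg.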

Compound | Na+ excretion (Canis familiaris [1]) | Saluretic activity (Canis familiaris [2]) | Urinary excretion (Canis familiaris [3]) | Urinary excretion (Canis familiaris [4]) | Saluretic activity (Canis familiaris [5]) | Urinary excretion (Canis familiaris [6]) | Ratio (Rattus norvegicus) | Urinary excretion (Canis familiaris [7]) | Na+ excretion (Canis familiaris [8]) | Na+ excretion (Canis familiaris [9]) | Na+ excretion (Canis familiaris [10]) | Urinary excretion (Canis familiaris [11]) | Urinary excretion (Canis familiaris [12]) | Saluretic activity (Canis familiaris [13]) | Ratio [14]
NS(=O)(=O)c1cc(S(=O)(=O)[O-])c(NCc2ccco2)cc1Oc1ccccc1.[Na+] | 0.47 mequiv kg-1 | 0.18 m equiv 5hr-1 kg-1 | 38.3 mL/kg | 9.3 mL/kg | 6.49 m equiv 6hr-1 kg-1 | 41.6 mL/kg | 7.66 | 75.4 mL/kg | 2.04 mequiv/kg | 4.97 mequiv kg-1 | – | – | – | – | –
CN(c1ccccc1)c1cc(NCc2ccco2)c(S(=O)(=O)[O-])cc1S(N)(=O)=O.[Na+] | – | – | – | – | – | – | – | – | – | – | 5.81 mequiv kg-1 | 40.5 mL/kg | 40.8 mL/kg | 0.45 m equiv 6hr-1 kg-1 | 1
